The record followed here is PubChem BioAssay AID624081 (The Scripps Research Institute Molecular Screening Center, 2012).

SMILES strings stand for the structures. “And” between values parts separate entries of the source, which are not always exact repeats. Equal values may be shown once. The source made the active and inactive calls.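 The calls were made as follows: active = inhibitor concentration giving a fourfold drop in imipenem MIC is at most 10 µM; inactive = fourfold MIC drop needs more than 10 µM.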

The nature of test [1]: imipenem potentiation in VIM-2-expressing E. coli, late-stage follow-up, MIC 4-fold reduction, powder samples (AID 624081). To be noted: VIM-2 E. coli growth with imipenem, OD600, 18 h; measured here: max imipenem potentiation fold. Put shortly: (§1)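 Material: VIM-2-transformed Escherichia coli, checkerboard broth microdilution with imipenem | Buffer or medium: Cation-adjusted MH broth | Probe or stimulus: Imipenem, two-fold series | Doses: Test compound in two-fold dilution series along plate rows | Timing: Aerobic incubation of at least 18 h at 37 °C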

Test [2] has as its system VIM-2 E. coli growth with imipenem, OD600, 18 h. The description is as above. Put shortly: as §1

Take `CN1CCN(NC(=O)CN2C(=O)/C(=C/c3c(C(F)(F)F)ccc(Cl)c3Cl)SC2=S)CC1`: the fold potentiation in test [1] turned out to be 8. The MIC – broadly, the lowest concentration found to suppress growth – in test [2] was 1.56 µM. On the same counts, the results for `O=C1/C(=C/c2c(Cl)cccc2Cl)SC(=S)N1Cc1ccncc1` are 8 and 12.5 µM (inactive).

Consider `O=C(CN1C(=O)/C(=C/c2c(Cl)cccc2Cl)SC1=S)NN1CCCCC1`, for which the fold potentiation in test [1] was 8. For the same compound, the MIC in test [2] is 6.2 µM. On to `CN(NC(=O)CN1C(=O)/C(=C/c2c(Cl)cccc2Cl)SC1=S)c1ncc(C(F)(F)F)cc1Cl`, for which the MIC in test [2] was > 100 µM (inactive). On to `O=C(CN1C(=O)/C(=C/c2c(Cl)cccc2Cl)SC1=S)NCc1ccccn1`, for which, in test [1], the fold potentiation amounted to 8. In addition, in test [2], the MIC was 6.2 µM. On to `CN1CCN(NC(=O)CN2C(=O)/C(=C/c3c(Cl)ccc(Cl)c3Cl)SC2=S)CC1`, for which, in test [1], the fold potentiation was 8. Further, in test [2], the MIC is 3.12 µM. As for `COc1ccc(CNC(=O)CN2C(=O)/C(=C/c3c(Cl)cccc3Cl)SC2=S)cc1`, the MIC in test [2] was > 100 µM (inactive). For `CN1CCN(NC(=O)CN2C(=O)/C(=C/c3ccccc3F)SC2=S)CC1`, the MIC in test [2] is > 100 µM (inactive). In the case of `CN1CCN(NC(=O)CN2C(=O)/C(=C/c3c(Cl)ccc(C(F)(F)F)c3Cl)SC2=S)CC1`, the fold potentiation in test [1] came out at 8. Moreover, the MIC in test [2] was 0.781 µM. Take `O=C(CN1C(=O)/C(=C/c2c(Cl)cccc2Cl)SC1=S)Nc1ccc(I)cn1`: the MIC in test [2] was > 100 µM (inactive).

With `O=C(CN1C(=O)/C(=C/c2c(Cl)cccc2Cl)SC1=S)Nn1cnnc1`, the MIC in test [2] is > 100 µM (inactive). `O=C(CN1C(=O)/C(=C/c2c(Cl)cccc2Cl)SC1=S)NC[C@H]1CCCO1`: the MIC in test [2] is > 100 µM (inactive). The same measure, in the same setting: next, `O=C(CN1C(=O)/C(=C/c2c(Cl)cccc2Cl)SC1=S)NCc1ccncc1`: 12.5 µM (inactive). In the case of `O=C(CN1C(=O)/C(=C/c2c(Cl)cccc2Cl)SC1=S)Nc1ccccc1F`, the MIC in test [2] is > 100 µM (inactive). The same measure, in the same setting: next, `CN1CCN(NC(=O)CN2C(=O)/C(=C/c3ccccc3Cl)SC2=S)CC1`: 50 µM (inactive); `O=C(CN1C(=O)/C(=C/c2c(Cl)cccc2Cl)SC1=S)NC[C@@H]1CCCO1`: > 100 µM (inactive); `O=C1NC(=S)S/C1=C\c1c(Cl)cccc1Cl`: > 100 µM (inactive).

`C=CCONC(=O)CN1C(=O)/C(=C/c2c(Cl)cccc2Cl)SC1=S`: in test [2], the MIC was > 100 µM (inactive). Regarding `CC(C)(C)OC(=O)N1CCN(NC(=O)CN2C(=O)/C(=C/c3c(Cl)cccc3Cl)SC2=S)CC1`, in test [1], the fold potentiation was determined as 8. Besides, in test [2], the MIC is 6.2 µM. For `O=C(CN1C(=O)/C(=C/c2c(Cl)cccc2Cl)SC1=S)NCCc1c[nH]c2ccccc12`, the MIC in test [2] was > 100 µM (inactive).

In the case of `O=C(CN1C(=O)/C(=C/c2c(Cl)cccc2Cl)SC1=S)Nc1ccc(Cl)cn1`, the MIC in test [2] is > 100 µM (inactive). Turning to `O=C(O)CN1C(=O)/C(=C/c2c(F)cccc2C(F)(F)F)SC1=S`, the fold potentiation in test [1] amounted to 8. The MIC in test [2] is 25 µM (inactive).

Consider `O=C(CN1C(=O)/C(=C/c2c(Cl)cccc2Cl)SC1=S)NCc1ccccc1Br`, for which the MIC in test [2] is > 100 µM (inactive). Take `O=C(CN1C(=O)/C(=C/c2c(Cl)cccc2Cl)SC1=S)Nc1ccc(Br)cn1`: in test [2], the MIC is > 100 µM (inactive). Consider `O=C(CN1C(=O)/C(=C/c2c(Cl)cccc2Cl)SC1=S)Nc1ccncc1`, for which the fold potentiation in test [1] stood at 8. Also, the MIC in test [2] was 12.5 µM (inactive). Turning to `C=CCNC(=O)CN1C(=O)/C(=C/c2c(Cl)cccc2Cl)SC1=S`, the MIC in test [2] is > 100 µM (inactive). In the case of `Cc1cc(C)n(NC(=O)CN2C(=O)/C(=C/c3c(Cl)cccc3Cl)SC2=S)c(=O)c1`, the fold potentiation in test [1] came to 8. Besides, the MIC in test [2] was 3.12 µM. Take `O=C(CN1C(=O)/C(=C/c2c(Cl)cccc2Cl)SC1=S)NN1CCNCC1`: in test [1], the fold potentiation stood at 8. The MIC in test [2] was 3.12 µM.

On to `O=C(CN1C(=O)/C(=C/c2c(Cl)cccc2Cl)SC1=S)Nc1cccnc1`, for which the fold potentiation in test [1] came to 8. Further, in test [2], the MIC is 3.12 µM.

For `Cc1cc(NC(=O)CN2C(=O)/C(=C/c3c(Cl)cccc3Cl)SC2=S)no1`, in test [2], the MIC was > 100 µM (inactive). `CN(NC(=O)CN1C(=O)/C(=C/c2c(Cl)cccc2Cl)SC1=S)c1ccc(Cl)nn1`: in test [2], the MIC was > 100 µM (inactive).

With `CN1CCN(NC(=O)CN2C(=O)/C(=C/c3c(Cl)cccc3Cl)SC2=S)CC1`, the fold potentiation in test [1] came out at 8. Moreover, the MIC in test [2] is 6.25 µM and 12.5 µM (inactive). Consider `CN1CCN(C(=O)CN2C(=O)/C(=C/c3c(Cl)cccc3Cl)SC2=S)CC1`, for which the fold potentiation in test [1] is 8. Besides, the MIC in test [2] is 12.5 µM (inactive). For the compound `CN(C)CCNC(=O)CN1C(=O)/C(=C\c2ccccc2Cl)SC1=S`, the MIC in test [2] is > 100 µM (inactive). Regarding `Cc1c(N2C(=O)/C(=C/c3c(Cl)cccc3Cl)SC2=S)c(=O)n(-c2ccccc2)n1C`, in test [1], the fold potentiation is 8. In addition, the MIC in test [2] was 12.5 µM (inactive).

Turning to `COC(=O)CN1C(=O)/C(=C/c2c(Cl)cccc2Cl)SC1=S`, in test [1], the fold potentiation is 8. The MIC in test [2] is 12.5 µM (inactive).

In the case of `O=C(CN1C(=O)/C(=C/c2c(Cl)ccc(Cl)c2Cl)SC1=S)NCc1ccccn1`, in test [2], the MIC is 3.12 µM. Regarding `CN(C)CCNC(=O)CN1C(=O)/C(=C/c2ccccc2Cl)SC1=S`, the MIC in test [2] is > 100 µM (inactive). Consider `O=C(CN1C(=O)/C(=C/c2c(Cl)ccc(Cl)c2Cl)SC1=S)NN1CCNCC1`, for which the MIC in test [2] was 12.5 µM (inactive). Turning to `CN1CCN(NC(=O)CN2C(=O)/C(=C/c3c(F)cccc3Cl)SC2=S)CC1`, the MIC in test [2] was 12.5 µM (inactive).

For `NC(=O)CN1C(=O)/C(=C/c2c(Cl)cccc2Cl)SC1=S`, in test [2], the MIC was 25 µM (inactive). `O=C(O)CN1C(=O)/C(=C/c2c(Cl)cccc2Cl)SC1=S`: the fold potentiation in test [1] amounted to 8. For the same compound, the minimal inhibitory concentration (MIC) in test [2] is 3.12 µM. Consider `CN1CCC(NC(=O)CN2C(=O)/C(=C/c3c(Cl)cccc3Cl)SC2=S)CC1`, for which the fold potentiation in test [1] was 8. In addition, the MIC in test [2] is 12.5 µM (inactive). In the case of `COC(=O)CNC(=O)CN1C(=O)/C(=C/c2c(Cl)cccc2Cl)SC1=S`, the MIC in test [2] is > 100 µM (inactive). Same read-out and setting: next, `CN1CCN(C(=O)CN2C(=O)/C(=C/c3c(Cl)ccc(Cl)c3Cl)SC2=S)CC1`: 6.25 µM; `O=C(CN1C(=O)/C(=C/c2ccccc2Cl)SC1=S)NCCc1cnc[nH]1`: > 100 µM (inactive).

Consider `CCN(CC)OC(=O)CN1C(=O)/C(=C/c2c(Cl)cccc2Cl)SC1=S`, for which, in test [1], the fold potentiation was determined as 8. Besides, in test [2], the MIC was 6.2 µM.

On to `O=C(CN1C(=O)/C(=C/c2c(Cl)cccc2Cl)SC1=S)Nc1ccccc1`, for which the MIC in test [2] was > 100 µM (inactive). As for `CC(C)(C)NC(=O)CN1C(=O)/C(=C/c2c(Cl)cccc2Cl)SC1=S`, the MIC in test [2] is > 100 µM (inactive). Take `O=C(CN1C(=O)/C(=C/c2c(Cl)cccc2Cl)SC1=S)Nc1cc([N+](=O)[O-])ccc1O`: the fold potentiation in test [1] amounted to 8. The MIC in test [2] was 3.12 µM. On the same counts, the results for `CN1CCN(NC(=O)CN2C(=O)/C(=C/c3c(F)cccc3C(F)(F)F)SC2=S)CC1` are 8 and 25 µM (inactive). As to `CC(C)(C)OC(=O)N1CCN(NC(=O)CN2C(=O)/C(=C/c3c(Cl)ccc(Cl)c3Cl)SC2=S)CC1`, the MIC in test [2] is 1.56 µM. In the case of `CC(C)N1CCN(NC(=O)CN2C(=O)/C(=C/c3c(Cl)cccc3Cl)SC2=S)CC1`, in test [1], the fold potentiation came out at 16. Besides, the MIC in test [2] is 12.5 µM (inactive). `O=C(CN1C(=O)/C(=C/c2c(Cl)cccc2Cl)SC1=S)Nc1ccccn1`: the MIC in test [2] is > 100 µM (inactive). The same measure, in the same setting: under `O=C(CN1C(=O)/C(=C/c2ccccc2Cl)SC1=S)Nc1ccc(O)cc1` stands > 100 µM (inactive).

With `O=C(CN1C(=O)/C(=C/c2c(Cl)cccc2Cl)SC1=S)NC1CCCCC1`, the MIC in test [2] was > 100 µM (inactive). Take `O=C(CN1C(=O)/C(=C/c2c(Cl)cccc2Cl)SC1=S)NOCc1ccccc1`: in test [2], the MIC is > 100 µM (inactive). On the same count and under the same terms, next, `CCOC(=O)c1c(NC(=O)CN2C(=O)/C(=C/c3c(Cl)cccc3Cl)SC2=S)sc2c1CCCC2`: > 100 µM (inactive).
